Test: Displacement of [3H]RX-821002 from alpha-2 adrenergic receptor of calf frontal cortex membranes
Format: tissue-based, Bos taurus
How it was run: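 Calf frontal cortex membranes (0.5 mg protein/mL) incubated 60 min at 25 °C with 0.8 nM [3H]RX821002 plus 0.3 µM 5HT to mask 5HT1A sites, in 50 mM sodium phosphate pH 7.4, drug 10^-9 to 10^-4 M. Nonspecific binding with 10 µM phentolamine. Bound ligand separated by GF/C filtration and counted. Three experiments in triplicate; Ki by Cheng-Prusoff.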

Log Ki | Compound
> -5 | C1CN=C(NC(C2CC2)C2CC2)C1
> -5 | CC1CN=C(NC(C2CC2)C2CC2)C1 (stereo not drawn)

The next lines start with the compound.

Compound | Log Ki
C1CCC2N=C(NC(C3CC3)C3CC3)CC2C1 (stereo not drawn) | > -5
CC1CC(NC(C2CC2)C2CC2)=NC1C (mixture of isomers) | > -5
CC1CCC(NC(C2CC2)C2CC2)=N1 (stereo not drawn) | > -5
C1COC(NC(C2CC2)C2CC2)=N1 [RILMENIDINE] | -7.25
CCC1CCC(NC(C2CC2)C2CC2)=N1 (stereo not drawn) | > -5
CC1CCN=C1NC(C1CC1)C1CC1 (stereo not drawn) | > -5
